Measured values from ChEMBL document CHEMBL3112565, “Identification of small molecule sphingomyelin synthase inhibitors” (Eur J Med Chem, 2014).
pEC50, pIC50: −log10 of the molar value. Calls of active or inactive are those of the source. The calls are words filed in the database; no cut-off is given here.

Assays:
[1] = biological target: T1, Phosphatidylcholine:ceramide cholinephosphotransferase 2 (Homo sapiens, UniProt Q8NHU3); test: Inhibition of SMS2 (unknown origin) expressed in H5 insect cells using C6-NBD-Cer as substrate after 1 hr
T1 sequence (Q8NHU3 whole entry): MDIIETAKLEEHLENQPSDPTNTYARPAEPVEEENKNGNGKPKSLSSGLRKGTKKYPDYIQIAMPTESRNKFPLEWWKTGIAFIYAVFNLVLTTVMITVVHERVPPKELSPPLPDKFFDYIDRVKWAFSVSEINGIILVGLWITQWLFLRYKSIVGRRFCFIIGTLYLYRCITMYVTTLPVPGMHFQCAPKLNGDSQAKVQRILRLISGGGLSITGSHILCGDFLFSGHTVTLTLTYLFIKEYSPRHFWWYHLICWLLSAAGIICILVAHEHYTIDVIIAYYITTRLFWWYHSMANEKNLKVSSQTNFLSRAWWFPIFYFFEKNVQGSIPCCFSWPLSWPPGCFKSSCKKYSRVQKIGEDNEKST
How it was run: (§1)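 SMS2 came from homogenate of H5 insect cells overexpressing it, prepared at 50 mg pellet/mL in 0.25 M sucrose, 50 mM Tris-HCl pH 7.4, 1 mM EDTA and spun at 12,000 rpm for 10 min. The enzyme (2 µg total protein) was preincubated with inhibitor for 30 min at 37 °C in 10 mM HEPES pH 7.4, 3 mM MnCl2, 0.3% BSA. Reaction was started with 1.01 mM C6-NBD-Cer plus DMPC in DMSO and run 1 h at 37 °C. Product was quantified by HPLC as for SMS.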

[2] = Inhibition of sphingomyelin synthase in ICR mouse liver homogenates using C6-NBD-Cer as substrate after 2 hrs; type: tissue-based
How it was run: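 Enzyme was the 12,000 rpm supernatant of ICR mouse liver homogenized at 300 mg/mL in 0.25 M sucrose, 50 mM Tris-HCl pH 7.4, 1 mM EDTA; 2 µg protein per assay. Preincubated with inhibitor 30 min at 37 °C in 10 mM HEPES pH 7.4, 3 mM MnCl2, 0.3% BSA. C6-NBD-ceramide and DMPC were then added and the reaction ran 2 h at 37 °C before ethanol quench. C6-NBD-SM was measured by C18 HPLC with fluorescence detection (ex 475/em 525 nm). IC50 from five inhibitor concentrations, triplicate, log[inhibitor] vs response fit.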

[3] = Inhibition of sphingomyelin synthase (unknown origin); set-up: species or system Homo sapiens
[4] = biological target: Sphingomyelin synthase (Mus musculus); test: Inhibition of SMS in ICR mouse liver homogenate using C6-NBD-Cer as substrate after 2 hrs
[5] = Inhibition of sphingomyelin synthase (unknown origin) by cell based assay; settings: Homo sapiens
[6] = biological target: T1, Phosphatidylcholine:ceramide cholinephosphotransferase 2; test: Inhibition of SMS2 (unknown origin) expressed in H5 insect cells using C6-NBD-Cer as substrate at 100 uM after 1 hr; how it was run: as §1
[7] = Half life in saline solution at 24 degC; type: ADME
[8] = Cytotoxicity against human HuH7 cells assessed as cell viability after 17 hrs by MTT assay; type: cell-based, Huh-7
How it was run: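 Huh-7 cells exposed to a range of concentrations for 17 h, then viability read by MTT. CC50 is the concentration giving 50% inhibition relative to vehicle (0.25% DMSO). Quintuplicate samples; mean of at least two independent tests.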

[9] = test system: Mus musculus; test: Inhibition of sphingomyelin synthase in ICR mouse assessed as decrease of sphingomyelin level in plasma at 6 mg/kg, iv after 2 hrs; type: functional, organism-based; set-up: dose 6 mg/kg
How it was run: (§2)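 Female ICR mice (about 25 g), n=5 per group, received 150 µg (6 mg/kg) in 15 µL DMSO plus 185 µL PBS pH 7.4, given i.v. or i.p.; controls got vehicle i.v. Blood was taken from the eye after 2 h and frozen in liquid nitrogen. Plasma ceramide and sphingomyelin were measured by mass spectrometry. Groups compared by Student's t-test.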

[10] = test system: Mus musculus; test: Inhibition of sphingomyelin synthase in ICR mouse assessed as decrease of sphingomyelin level in plasma at 6 mg/kg, ip after 2 hrs; type: functional, organism-based; set-up: dose 6 mg/kg; how it was run: as §2
[11] = test system: Mus musculus; test: Inhibition of sphingomyelin synthase in ICR mouse assessed as increase of ceramide level in plasma at 6 mg/kg, iv after 2 hrs; type: functional, organism-based; set-up: dose 6 mg/kg; how it was run: as §2
[12] = test system: Mus musculus; test: Inhibition of sphingomyelin synthase in ICR mouse assessed as increase of ceramide level in plasma at 6 mg/kg, ip after 2 hrs; type: functional, organism-based; set-up: dose 6 mg/kg; how it was run: as §2

**Q.** With N#CC(Nc1cccnc1)c1ccccc1OCc1ccccc1 (centres undefined) as the molecule, how does the pIC50 [1] read?
**A.** The pIC50 was 4.46.

**Q.** With N#CC(Nc1ccccc1Cl)c1ccccc1OCc1ccccc1 (centres undefined) as the molecule, how does the pIC50 [1] read?
**A.** Its pIC50 is 4.80.

**Q.** And the pIC50 [2]?
**A.** Its pIC50 is 4.04.

**Q.** With O=C(C(c1ccccc1)c1ccccc1)N1CCN(CC(O)COc2cccc3ncccc23)CC1 (centres undefined) as the molecule, how does the pIC50 [3] read?
**A.** The pIC50 was < 3.30.

**Q.** With Cc1ccccc1NC(C#N)c1ccccc1OCc1ccccc1 (centres undefined) as the molecule, how does the pIC50 [1] read?
**A.** The pIC50 was 4.17.

**Q.** With N#Cc1ccccc1NC(C#N)c1ccccc1OCc1ccccc1 (centres undefined) as the molecule, how does the pIC50 [1] read?
**A.** The pIC50 was 4.69.

**Q.** With COc1ccc(NC(C#N)c2ccccc2OCc2ccccc2)cc1 (centres undefined) as the molecule, how does the pIC50 [1] read?
**A.** Its pIC50 is 4.32.

**Q.** With N#CC(Nc1ccc(C(N)=O)cc1)c1ccccc1OCc1ccccc1 (centres undefined) as the molecule, how does the pIC50 [1] read?
**A.** Its pIC50 is 4.09.

**Q.** And the pIC50 [2]?
**A.** The pIC50 was 3.71.

**Q.** With N#CC1c2ccccc2OC(c2ccccc2O)N1c1ccccc1 (centres undefined) as the molecule, how does the pIC50 [4] read?
**A.** Its pIC50 is 4.12.

**Q.** With Cc1cccc(C)c1NC(C#N)c1ccccc1OCc1ccccc1 (centres undefined) as the molecule, how does the pIC50 [1] read?
**A.** Its pIC50 is 4.50.

**Q.** With S=C(S)OC1CC2CC1C1CCCC21 (centres undefined) as the molecule, how does the pIC50 [3] read?
**A.** Its pIC50 is 3.43.

**Q.** What about the pIC50 [1] of the same molecule?
**A.** Its pIC50 is 3.65.

**Q.** And the pEC50 [5]?
**A.** The pEC50 was 4.05.

**Q.** And the pIC50 [2]?
**A.** Its pIC50 is 3.40.

**Q.** Which IC50 [6] does the source give for COc1cccc(NC(C#N)c2ccccc2OCc2ccccc2)c1 (centres undefined) here?
**A.** The IC50 was “Not Active”.

**Q.** With Cc1ccc(NC(C#N)c2ccccc2OCc2ccccc2)cc1 (centres undefined) as the molecule, how does the pIC50 [1] read?
**A.** The pIC50 was 4.68.

**Q.** With NC(=O)C(Nc1ccccc1)c1ccccc1OCc1ccccc1 (centres undefined) as the molecule, how does the pIC50 [1] read?
**A.** Its pIC50 is 3.87.

**Q.** With N#CC(Nc1ccccc1)c1cccc(OCc2ccccc2)c1 (centres undefined) as the molecule, how does the pIC50 [1] read?
**A.** Its pIC50 is 4.29.

**Q.** With c1ccc(COc2ccccc2CNc2ccccc2)cc1 as the molecule, how does the IC50 [6] read?
**A.** The IC50 was “Not Active”.

**Q.** Which half-life [7] does the source give for S=C(OC1CC2CC1C1CCCC21)[S][K] (centres undefined) here?
**A.** The half-life was 19.5 min.

**Q.** With N#CC(NCc1ccco1)c1ccccc1OCc1ccccc1 (centres undefined) as the molecule, how does the pIC50 [1] read?
**A.** Its pIC50 is 4.15.

**Q.** With N#CC(Nc1ccccc1O)c1ccccc1OCc1ccccc1 (centres undefined) as the molecule, how does the pIC50 [1] read?
**A.** Its pIC50 is 4.72.

**Q.** For N#CC(Nc1ccccc1)c1ccc(OCc2ccccc2)cc1 (centres undefined), which IC50 [6] is on record?
**A.** Its IC50 is “Not Active”.

**Q.** With N#CC(Nc1ccccc1[N+](=O)[O-])c1ccccc1OCc1ccccc1 (centres undefined) as the molecule, how does the pIC50 [1] read?
**A.** Its pIC50 is 4.56.

**Q.** Which IC50 [6] does the source give for c1ccc(COc2ccccc2C(Nc2ccccc2)c2nnn[nH]2)cc1 (centres undefined) here?
**A.** Its IC50 is “Not Active”.

**Q.** With COc1ccccc1NC(C#N)c1ccccc1OCc1ccccc1 (centres undefined) as the molecule, how does the pIC50 [1] read?
**A.** The pIC50 was 4.91.

**Q.** What about the pIC50 [2] of the same molecule?
**A.** The pIC50 was 4.45.

**Q.** With N#CC(Nc1ccc(Cl)cc1)c1ccccc1OCc1ccccc1 (centres undefined) as the molecule, how does the pIC50 [1] read?
**A.** Its pIC50 is 4.65.

**Q.** What about the pIC50 [2] of the same molecule?
**A.** The pIC50 was 4.03.

**Q.** For N#CC(Nc1ccccc1)c1ccccc1OCc1ccccc1 (centres undefined), which CC50 at 17 h [8] is on record?
**A.** The CC50 at 17 h was 245 µM.

**Q.** And the inhibition [9]?
**A.** The inhibition was “Active”.

**Q.** What about the inhibition [10] of the same molecule?
**A.** Its inhibition is “Active”.

**Q.** What about the inhibition [11] of the same molecule?
**A.** The inhibition was “Active”.

**Q.** And the inhibition [12]?
**A.** The inhibition was “Active”.

**Q.** What about the pIC50 [1] of the same molecule?
**A.** The pIC50 was 4.87.

**Q.** And the pIC50 [2]?
**A.** Its pIC50 is 4.61.

**Q.** With N#CC(Nc1ccc(O)cc1)c1ccccc1OCc1ccccc1 (centres undefined) as the molecule, how does the pIC50 [1] read?
**A.** The pIC50 was 4.61.

**Q.** Which IC50 [6] does the source give for N#CC(Nc1ccccc1)c1ccccc1 (centres undefined) here?
**A.** Its IC50 is “Not Active”.
